The values that follow come from ChEMBL document CHEMBL5247577, “Improved Selective Class I HDAC and Novel Selective HDAC3 Inhibitors: Beyond Hydroxamic Acids and Benzamides” (ACS Med Chem Lett, 2019).

The target in one series is Histone deacetylase. The series can be described thus: Inhibition of HDAC in human HeLa cells using FLUOR DE LYS-SIRT1 as fluorogenic substrate incubated for 4 hrs by spectrophotometer based analysis. Type of series: cell-based.
A further series has as its target Histone deacetylase 1 (Homo sapiens, UniProt Q13547). The series can be described thus: Inhibition of human recombinant his tagged HDAC1 expressed in baculovirus expression system using FLUOR DE LYS-SIRT1 as fluorogenic substrate preincubated for 10 mins followed by substrate addition and measured after 1 hr by spectrophotometer based analysis.
Series [1] has as its target Voltage-gated inwardly rectifying potassium channel KCNH2 (Homo sapiens, UniProt Q12809). The series can be described thus: Inhibition of hERG potassium channel incubated for 4 hrs by fluorescence polarization assay. It is filed as toxicity. A general note: hERG is a cardiac potassium channel; its block is linked to QT prolongation.
The next series addresses Histone deacetylase 3 (Homo sapiens, UniProt O15379). The series can be described thus: Inhibition of human HDAC3 expressed in baculovirus infected insect cells using FLUOR DE LYS-SIRT1 as fluorogenic substrate preincubated for 10 mins followed by substrate addition and measured after 1 hr by spectrophotometer based analysis.
The next series concerns the target Histone deacetylase 2 (Homo sapiens, UniProt Q92769). The series can be described thus: Inhibition of human HDAC2.
A short description of series [2]: AUC in NMRI mouse plasma at 5 to 20 mg/kg, po by LC/MS/MS analysis. Type of series: ADME, organism-based. Also on record: route po. The settings on record: NMRI, plasma, dose 5-20 mg/kg, read-out: AUC. The method in brief:
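Compound given orally as its tartrate salt at 20 mg/kg in mouse, 10 mg/kg in rat and 5 mg/kg in minipig.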

Series [3] in a line: Metabolic stability in human hepatocyte assessed as half life. Type of series: ADME, cell-based. The conditions noted are these: hepatocytes.
A short description of series [4]: Metabolic stability in human plasma assessed as half life. Type of series: ADME, cell-free.
Series [5] in a line: Metabolic stability in mouse hepatocyte assessed as half life. The settings on record: hepatocytes. Type of series: ADME, cell-based.
A short description of series [6]: Metabolic stability in mouse plasma assessed as half life. Type of series: ADME, cell-free.

A value given as a limit tells only on which side of the number the result lay.

Sequence of Voltage-gated inwardly rectifying potassium channel KCNH2 (Q12809 whole entry): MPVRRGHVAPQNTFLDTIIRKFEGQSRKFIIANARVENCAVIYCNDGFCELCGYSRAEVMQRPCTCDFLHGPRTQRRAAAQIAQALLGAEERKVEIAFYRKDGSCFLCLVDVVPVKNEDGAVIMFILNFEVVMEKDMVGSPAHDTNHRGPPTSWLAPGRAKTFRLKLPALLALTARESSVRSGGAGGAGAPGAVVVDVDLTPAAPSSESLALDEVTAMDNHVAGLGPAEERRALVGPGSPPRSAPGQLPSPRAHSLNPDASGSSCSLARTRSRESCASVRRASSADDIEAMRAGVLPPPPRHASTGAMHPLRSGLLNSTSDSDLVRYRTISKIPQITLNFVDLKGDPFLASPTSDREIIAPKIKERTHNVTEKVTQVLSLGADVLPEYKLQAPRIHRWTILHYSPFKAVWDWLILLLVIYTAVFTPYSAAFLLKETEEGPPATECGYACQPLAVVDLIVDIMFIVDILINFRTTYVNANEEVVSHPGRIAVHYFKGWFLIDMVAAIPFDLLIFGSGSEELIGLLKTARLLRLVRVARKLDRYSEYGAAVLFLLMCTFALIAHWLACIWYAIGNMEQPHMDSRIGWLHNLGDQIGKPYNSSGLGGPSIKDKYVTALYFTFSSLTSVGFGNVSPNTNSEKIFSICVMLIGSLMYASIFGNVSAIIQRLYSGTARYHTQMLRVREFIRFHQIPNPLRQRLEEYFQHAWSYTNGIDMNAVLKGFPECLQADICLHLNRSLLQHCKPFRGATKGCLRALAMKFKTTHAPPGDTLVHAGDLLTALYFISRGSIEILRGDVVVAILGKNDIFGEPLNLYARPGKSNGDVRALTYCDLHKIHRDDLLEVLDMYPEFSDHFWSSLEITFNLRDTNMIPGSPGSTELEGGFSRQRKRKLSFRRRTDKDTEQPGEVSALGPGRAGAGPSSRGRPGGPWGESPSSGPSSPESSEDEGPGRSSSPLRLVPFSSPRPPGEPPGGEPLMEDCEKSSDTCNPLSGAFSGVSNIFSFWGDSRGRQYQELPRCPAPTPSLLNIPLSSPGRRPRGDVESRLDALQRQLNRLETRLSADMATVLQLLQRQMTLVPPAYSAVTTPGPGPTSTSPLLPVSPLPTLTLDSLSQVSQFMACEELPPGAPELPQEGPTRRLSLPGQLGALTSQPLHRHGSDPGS
Sequence of Histone deacetylase 1 (Q13547 whole entry): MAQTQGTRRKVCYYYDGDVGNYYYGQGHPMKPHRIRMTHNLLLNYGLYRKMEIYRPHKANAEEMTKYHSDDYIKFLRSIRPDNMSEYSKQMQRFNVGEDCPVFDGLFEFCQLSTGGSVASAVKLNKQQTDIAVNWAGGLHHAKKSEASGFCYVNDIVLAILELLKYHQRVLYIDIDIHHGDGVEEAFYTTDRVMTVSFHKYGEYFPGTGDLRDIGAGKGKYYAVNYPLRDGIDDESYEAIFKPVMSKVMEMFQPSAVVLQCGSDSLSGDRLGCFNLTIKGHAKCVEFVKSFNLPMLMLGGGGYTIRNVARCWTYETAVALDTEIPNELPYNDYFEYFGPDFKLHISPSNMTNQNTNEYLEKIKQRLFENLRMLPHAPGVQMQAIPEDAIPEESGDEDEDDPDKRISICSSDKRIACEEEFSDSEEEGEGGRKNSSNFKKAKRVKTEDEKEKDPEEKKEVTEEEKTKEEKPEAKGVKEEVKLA
Sequence of Histone deacetylase 2 (Q92769 whole entry): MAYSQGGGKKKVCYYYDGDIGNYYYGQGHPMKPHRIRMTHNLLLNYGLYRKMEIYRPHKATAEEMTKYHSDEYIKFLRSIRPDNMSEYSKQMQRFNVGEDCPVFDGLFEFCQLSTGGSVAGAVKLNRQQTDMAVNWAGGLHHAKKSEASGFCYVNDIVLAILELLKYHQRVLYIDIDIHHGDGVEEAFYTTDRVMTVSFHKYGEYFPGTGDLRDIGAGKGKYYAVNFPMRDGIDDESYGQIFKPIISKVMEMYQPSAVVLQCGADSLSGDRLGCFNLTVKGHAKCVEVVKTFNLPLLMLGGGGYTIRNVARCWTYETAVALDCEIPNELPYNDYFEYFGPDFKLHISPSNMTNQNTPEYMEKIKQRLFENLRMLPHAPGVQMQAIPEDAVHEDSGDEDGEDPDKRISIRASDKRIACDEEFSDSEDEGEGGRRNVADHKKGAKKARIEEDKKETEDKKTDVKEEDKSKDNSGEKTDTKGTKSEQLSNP
Sequence of Histone deacetylase 3 (O15379 whole entry): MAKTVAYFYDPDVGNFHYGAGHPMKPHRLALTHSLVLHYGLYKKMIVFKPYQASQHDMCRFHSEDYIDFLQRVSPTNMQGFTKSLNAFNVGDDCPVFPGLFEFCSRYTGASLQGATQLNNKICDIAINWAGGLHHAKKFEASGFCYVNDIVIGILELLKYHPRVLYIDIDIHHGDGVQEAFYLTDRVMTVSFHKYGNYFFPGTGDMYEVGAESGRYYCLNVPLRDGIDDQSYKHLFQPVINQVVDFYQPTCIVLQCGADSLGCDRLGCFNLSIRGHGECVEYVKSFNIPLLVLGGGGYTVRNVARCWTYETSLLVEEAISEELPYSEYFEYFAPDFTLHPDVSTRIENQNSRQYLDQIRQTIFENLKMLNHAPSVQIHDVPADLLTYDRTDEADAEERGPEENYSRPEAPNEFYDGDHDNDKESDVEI

For the molecule `CCC(=O)CCCCC[C@H](NC(=O)C1CN(C)C1)c1ncc(-c2cc3ccccc3[nH]c2=O)o1`, the EC50 at Histone deacetylase turned out to be 94 nM. Besides, the IC50 on Histone deacetylase 1 is 2.1 nM; in [1], more than 30000 nM.
In the same order, the values of `CCC(=O)CCCCC[C@H](NC(=O)C(=O)N1CCOCC1)c1ncc(-c2cc3ccccc3nc2OC)o1` are 610 nM, 30.5 nM and more than 30000 nM.
Take `CNC(=O)CCCCC[C@H](NC(=O)c1cncs1)c1ncc(-c2ccc3ccccc3c2)[nH]1`: the IC50 on Histone deacetylase 1 was determined as 325 nM.
For `CCC(=O)CCCCC[C@H](NC(=O)C(C)(C)N(C)C)c1ncc(-c2cc3ccccc3nc2OC)o1`, the IC50 was less than 3.5 nM at Histone deacetylase 3, 3.5 nM at Histone deacetylase 1 and less than 3.5 nM against Histone deacetylase 2. This molecule had an EC50 on Histone deacetylase of 15 nM.
On Histone deacetylase, `CCC(=O)CCCCC[C@H](NC(=O)C1CNC(=O)C1)c1ncc(-c2cc3ccccc3nc2OC)o1` (some centres not stated) gave an EC50 of 208 nM. Besides, the IC50 on Histone deacetylase 1 was 3.2 nM; in [1], more than 30000 nM.
In the same order, the values of `CCC(=O)CCCCC[C@H](NC(=O)Cn1ccnn1)c1ncc(-c2cc3ccccc3nc2OC)o1` are 138 nM, 3 nM and more than 30000 nM.
On to `CCC(=O)CCCCC[C@H](NC(=O)C12CCN(CC1)CC2)c1ncc(-c2cc3ccccc3nc2OC)o1`, for which the IC50 against Histone deacetylase 3 is less than 3.5 nM; on Histone deacetylase 1, 1.6 nM; in [1], 190 nM; against Histone deacetylase 2, less than 3.5 nM. Besides, the concentration giving a half-maximal response (EC50) at Histone deacetylase came to 43 nM.
The molecule `CCC(=O)CCCCC[C@H](NC(=O)C1CN(C)C1)c1ncc(-c2ccc3ccccc3c2)[nH]1` came in with a concentration for a half-maximal effect (EC50) on Histone deacetylase of 125 nM. Also, the IC50 at Histone deacetylase 1 stood at 1.5 nM.
In the case of `CNC(=O)CCCCC[C@H](NC(=O)c1cncs1)c1ncc(-c2ccc(CN(C)C)cc2)[nH]1`, at Histone deacetylase 1, the IC50 was determined as 6070 nM.
Turning to `CCC(=O)CCCCC[C@H](NC(=O)C1CN(C)C1)c1ncc(-c2cc3ccccc3nc2OC)[nH]1`, the area under the curve (AUC) in series [2] turned out to be 0.9 µM·h. In series [1], half-maximal inhibition (IC50) required 3000 nM.
On to `CNC(=O)CCCCC[C@H](NC(=O)CCc1c[nH]c2ccccc12)c1ncc(-c2ccc(-n3cccn3)cc2)[nH]1`, for which the IC50 on Histone deacetylase 1 came out at 860 nM.
At Histone deacetylase, `CCC(=O)CCCCC[C@H](NC(=O)Cc1c(C)[nH]c2ccc(OC)cc12)c1ncc(-c2ccc3ccccc3c2)o1` had an EC50 of 412 nM. The IC50 at Histone deacetylase 1 was 19.6 nM.
`CCC(=O)CCCCC[C@H](NC(=O)Cc1c(C)[nH]c2ccc(OC)cc12)c1ncc(-c2ccc3ccccc3c2)[nH]1`: on Histone deacetylase, the concentration giving a half-maximal response (EC50) is recorded as 44 nM. For the same molecule, the IC50 on Histone deacetylase 1 is 3.2 nM.
In the same order, the values of `CCC(=O)CCCCC[C@H](NC(=O)C1CN(C)C1)c1ncc(-c2ccc3ccccc3c2)o1` are 873 nM and 12.2 nM.
Turning to `CNC(=O)CCCCC[C@H](NC(=O)CCc1c[nH]c2ccccc12)c1ncc(-c2ccc(CN(C)C)cc2)[nH]1`, on Histone deacetylase 1, the IC50 was 1370 nM.
For the molecule `CNC(=O)CCCCC[C@H](NC(=O)Cn1ccc2cc(C#N)ccc21)c1ncc(-c2ccc(CN(C)C)cc2)[nH]1`, the half-life in [3], in series [4], in series [5] and in series [6] was more than 4 h each time.
For the molecule `CCC(=O)CCCCC[C@H](NC(=O)C1(F)CN(C)C1)c1ncc(-c2cc3ccccc3nc2OC)o1`, on Histone deacetylase, the EC50 is given as 430 nM. Also, the IC50 was found to be 17 nM at Histone deacetylase 1 and 13600 nM in series [1].

As a reminder, the EC50 is the concentration giving half of the maximal effect. A lower EC50 goes with greater potency. Broadly, the IC50 is the concentration that gives 50% inhibition. As a reminder, the AUC is concentration integrated over time. For orientation: half-life means the time in which the quantity being followed falls by half.
